Common to all, as to assay type: cell-based
A short description of series [1]: DNS assay on normal human fibroblast. To be noted: HS27 normal fibroblasts. The method in brief:
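HS27 fibroblasts were tested by DNS imaging after exposure to test compound. Hoechst 33342, which stains all nuclei, and PI, which enters only membrane-compromised cells, were added before imaging.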

The nature of series [2]: MTT cell viability assay, normal WBCs. As to conditions: human. The method in brief:
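Human WBCs were isolated from diluted blood on HiSep density medium (400 × g, 30 min, room temperature). Mononuclear cells were PBS-washed, RBC-lysed for 5 min, washed again and kept in RPMI 1640 at 37 °C in 5% CO2. Cells were seeded at about 5×10³ per well and exposed to test compound at 2.5–100 μM for 48 h.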

For the next series, the target named is T1, GLUT4 (Homo sapiens, UniProt P14672).
T1 sequence (P14672 1-509): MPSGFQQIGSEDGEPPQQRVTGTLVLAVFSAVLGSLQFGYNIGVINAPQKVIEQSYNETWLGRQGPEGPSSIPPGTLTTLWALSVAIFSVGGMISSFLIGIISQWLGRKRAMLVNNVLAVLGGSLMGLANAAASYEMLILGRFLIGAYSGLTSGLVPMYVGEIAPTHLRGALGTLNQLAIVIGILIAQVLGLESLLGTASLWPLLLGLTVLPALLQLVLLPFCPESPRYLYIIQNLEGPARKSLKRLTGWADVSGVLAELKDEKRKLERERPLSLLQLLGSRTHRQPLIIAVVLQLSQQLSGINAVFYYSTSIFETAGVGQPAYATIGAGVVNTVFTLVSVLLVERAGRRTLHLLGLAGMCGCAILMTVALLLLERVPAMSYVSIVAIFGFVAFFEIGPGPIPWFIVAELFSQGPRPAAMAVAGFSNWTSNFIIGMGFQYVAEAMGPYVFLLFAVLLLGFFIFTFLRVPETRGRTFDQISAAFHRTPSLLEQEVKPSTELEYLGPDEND
Description: GLUT transport inhibition assay in hxt0 yeast cells. As to conditions: 50 μM compound, 5 mM C14-glucose. The method in brief: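 Human GLUT4 was expressed in VW4000fgy1erg4 yeast (1% maltose, then 0.2% glucose, SC-uracil). GLUT5 was expressed in VW4000 (YEP with 2% maltose and G418, then 2% fructose). PBS-washed cells were exposed to 50 μM test compound. Uptake of 14C-glucose (5 mM, GLUT4) or 14C-fructose (10 mM, GLUT5) ran 10 min, followed by quench, filtration and scintillation counting. Activity was relative to 1% DMSO and to saturating phloretin (GLUT4) or MSNBA (GLUT5). Triplicates.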

In series [1], `O=C(CN1C(=O)SC(=Cc2ccccn2)C1=O)Nc1nc2ccccc2s1` [Compound P19, N-(benzo[d]thiazol-2-yl)-2-(2,4-dioxo-5-(pyridin-2-ylmethylene)thiazolidin-3-yl)acetamide] yielded a CC50 of 105 µM. Further, the 50% cytotoxic concentration (CC50) at 48 h in series [2] is 104 µM. For the same molecule, the “relative transport activity of GLUT4” value on GLUT4 is recorded as “ineffective”.

The values are drawn from PMC7302971 (Bioorganic chemistry, 2020).
